Laboratory results reported in ChEMBL document CHEMBL1123797, “Antianaphylactic benzophenones and related compounds” (1987).

Assays:
Assay type in all cases: functional
Cavia porcellus [1] = organism: Cavia porcellus; test: Inhibition of slow reacting substance of anaphylaxis (SRS-A) release from sensitized guinea pig chopped lung upon antigen challenge at 10 ug/mL
Method in brief: (§1)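 Guinea pigs sensitized to ovalbumin; lungs taken 3 weeks later, perfused with Tyrode, chopped into 0.5-mm cubes. 100-mg aliquots in Tyrode were preincubated 5 min at 37 °C, then compound or Tyrode and ovalbumin (5 mg in 0.1 mL) were added. Incubation was 15 min at 37 °C with rocking, and supernatant was bioassayed. Unchallenged control gave spontaneous release. Values are % inhibition, mean of ≥4 samples; Student's t-test.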

Cavia porcellus [2] = organism: Cavia porcellus; test: Inhibition of histamine release from sensitized guinea pig chopped lung upon antigen challenge at 10 ug/mL.; method in brief: as §1
Cavia porcellus [3] = test: Time of dosing of compound before antigen challenge in conscious sensitized guinea pig at 50 mg/kg po dose; conditions: dose 50 mg/kg
Method in brief: (§2)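 Modified Herxheimer test in conscious sensitized guinea pigs, 4-5 per group. Compound was given orally at 25, 50 or 100 mg/kg 2 or 4 h before antigen challenge. Some groups also received mepyramine 0.5 mg/kg sc 0.5 h before challenge. D = mean collapse time of treated/untreated controls; M+D = mean collapse time of compound+mepyramine/mepyramine-dosed controls.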

Cavia porcellus [4] = test: Mean collapse time after pretreatment with compound divided by mean collapse time of untreated control animals at 50 mg/kg po dose; method in brief: as §2
Cavia porcellus [5] = test: Mean collapse time after pretreatment with compound and mepyramine divided by mean collapse time of mepyramine-dosed control animals at 50 mg/kg po dose; method in brief: as §2
Homo sapiens [6] = organism: Homo sapiens; test: Inhibition of Slow reacting substance of anaphylaxis (SRS-A) mediator release form passively sensitized human lung upon antigen challenge at 1 ug/mL dose
Method in brief: (§3)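 Healthy human lung from carcinoma surgery was chopped into 0.5-mm cubes and passively sensitized 18 h at 18 °C with atopic serum from cocksfoot-pollen-allergic patients. Tissue was preincubated 5 min with compound, challenged with pollen extract (0.1 mL, 1000 noon units) and incubated as for guinea pig lung. Supernatant was bioassayed on guinea pig ileum, with mepyramine-treated (0.4 μg/mL) ileum for SRS-A. Values are % inhibition of mediator release.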

Homo sapiens [7] = organism: Homo sapiens; test: Inhibition of Slow reacting substance of anaphylaxis (SRS-A) mediator release form passively sensitized human lung upon antigen challenge at 10 ug/mL dose; method in brief: as §3
Homo sapiens [8] = organism: Homo sapiens; test: Inhibition of Histamine mediator release form passively sensitized human lung upon antigen challenge at 10 ug/mL dose; method in brief: as §3
Homo sapiens [9] = organism: Homo sapiens; test: Inhibition of Histamine mediator release form passively sensitized human lung upon antigen challenge at 1 ug/mL dose; method in brief: as §3

CCc1ccc(C(=O)c2ccc(Cl)cc2)c(O)c1
Inhibition (Cavia porcellus [1]): 8%

CCc1ccc([S+](C)[O-])c(C(=O)c2ccc(F)cc2)c1 (centres undefined)
Inhibition (Cavia porcellus [1]): 42% | Inhibition (Cavia porcellus [2]): 9%

Cc1ccc(O)c(/C(=N/O)c2ccc(Cl)cc2)c1
Inhibition (Cavia porcellus [1]): 40% | Inhibition (Cavia porcellus [2]): 59%

Cc1ccc(C(=O)c2ccc(F)cc2)c(O)c1
Inhibition (Cavia porcellus [1]): 10%

CCc1ccc(O)c(C(=O)c2ccc(Cl)s2)c1
Inhibition (Cavia porcellus [1]): 21%

CCc1ccc(O)c(Cc2ccc(Cl)cc2)c1
Inhibition (Cavia porcellus [1]): 39% | Inhibition (Cavia porcellus [2]): 17%

CCc1ccc(C(=O)c2ccc(F)cc2)c(OC(C)=O)c1
Inhibition (Cavia porcellus [1]): 9%

CCc1ccc([S+](C)[O-])c(C(=O)c2ccc(Cl)cc2)c1 (centres undefined)
Inhibition (Cavia porcellus [1]): 36% | Inhibition (Cavia porcellus [2]): 1%

CCc1ccc(C(O)c2ccc(F)cc2)c(O)c1 (centres undefined)
Inhibition (Cavia porcellus [1]): 34% | Inhibition (Cavia porcellus [2]): 5%

CCc1ccc(S(C)(=O)=O)c(C(=O)c2ccc(C)cc2)c1
Inhibition (Cavia porcellus [1]): 11%

CCc1ccc(/C(=N/O)c2ccc(F)cc2)c(O)c1
Inhibition (Cavia porcellus [1]): 33% | Inhibition (Cavia porcellus [2]): 46%

CC(=O)c1ccc(O)c(C(=O)c2ccc(Cl)cc2)c1
Inhibition (Cavia porcellus [1]): 49% | Inhibition (Cavia porcellus [2]): 61%

CCc1ccc(O)c(C(O)c2ccccc2)c1 (centres undefined)
Inhibition (Cavia porcellus [1]): 37% | Inhibition (Cavia porcellus [2]): 7%

O=C(c1ccccc1)c1ccccc1O
Inhibition (Cavia porcellus [1]): 0%

CCc1cccc(C(=O)c2ccc(Cl)cc2)c1O
Inhibition (Cavia porcellus [1]): 2%

Cc1cccc(C(=O)c2ccccc2)c1O
Inhibition (Cavia porcellus [1]): 0%

CCc1ccc(OC)c(C(=O)c2ccncc2)c1
Inhibition (Cavia porcellus [1]): 0%

CCc1cccc(C(=O)c2ccccc2)c1O
Inhibition (Cavia porcellus [1]): 37% | Inhibition (Cavia porcellus [2]): 92%

CCc1ccc(O)c(Sc2ccccc2)c1
Inhibition (Cavia porcellus [1]): 0%

CCc1cc(CC)c(O)c(C(=O)c2ccc(Cl)cc2)c1
Inhibition (Cavia porcellus [1]): 38% | Inhibition (Cavia porcellus [2]): 9%

CCc1ccc(OC)c(C(=O)c2ccc([N+](=O)[O-])cc2)c1
Time (Cavia porcellus [3]): 2 h | Activity (Cavia porcellus [4]): 0.8 | Inhibition (Cavia porcellus [1]): 0% | Activity (Cavia porcellus [5]): 2.1

O=C(c1ccc(Cl)cc1)c1ccccc1O
Inhibition (Cavia porcellus [1]): 0%

CCc1ccc(O)c(C(=O)c2ccc(C)s2)c1
Inhibition (Cavia porcellus [1]): 28%

CCc1ccc(O)c(C(=O)c2cccc(Cl)c2)c1
Inhibition (Cavia porcellus [1]): 0%

CCc1ccc(O)c(C(=O)c2cccnc2)c1
Inhibition (Cavia porcellus [1]): 27%

CCc1ccc(O)c(C(=O)c2ccc(Cl)cc2Cl)c1
Inhibition (Cavia porcellus [1]): 0%

CCc1ccc(SC)c(C(O)c2ccc(Cl)cc2)c1 (centres undefined)
Inhibition (Cavia porcellus [1]): 11%

CCCc1ccc(O)c(C(=O)c2ccc(Cl)cc2)c1
Inhibition (Cavia porcellus [1]): 0%

Cc1ccc(O)c(C(=O)c2ccccc2)c1
Inhibition (Cavia porcellus [1]): 39% | Inhibition (Cavia porcellus [2]): 78%

CCc1ccc(O)c(C(=O)c2cccc(C#N)c2)c1
Inhibition (Cavia porcellus [1]): 21%

CCc1ccc(O)c([S+]([O-])c2ccccc2)c1 (centres undefined)
Inhibition (Cavia porcellus [1]): 36% | Inhibition (Cavia porcellus [2]): 36%

CCc1ccc(/C(=N/O)c2ccc(Cl)cc2)c(O)c1
Inhibition (Cavia porcellus [1]): 0%

CCc1ccc(O)c(Sc2ccc(Cl)cc2)c1
Inhibition (Cavia porcellus [1]): 31% | Inhibition (Cavia porcellus [2]): 31%

CCc1ccc(O)c(C(=O)c2cccn2C)c1
Time (Cavia porcellus [3]): 2 h | Activity (Cavia porcellus [4]): 1.2 | Inhibition (Cavia porcellus [1]): 0% | Activity (Cavia porcellus [5]): 2.3

CCc1ccc(O)c(/C(=N/O)c2ccc(Cl)c(Cl)c2)c1
Inhibition (Cavia porcellus [1]): 2%

CCc1ccc(S(C)(=O)=O)c(C(=O)c2ccc(F)cc2)c1
Inhibition (Cavia porcellus [1]): 27%

C=C(c1ccc(F)cc1)c1ccc(CC)cc1O
Inhibition (Cavia porcellus [1]): 32% | Inhibition (Cavia porcellus [2]): 0%

Cc1cccc(C(=O)c2ccc(Cl)cc2)c1O
Inhibition (Homo sapiens [6]): 100% | Inhibition (Homo sapiens [7]): 100% | Inhibition (Cavia porcellus [1]): 36% | Inhibition (Cavia porcellus [2]): 6% | Inhibition (Homo sapiens [8]): 0%

CCc1ccc(OC)c(C(OC)c2ccc(Cl)cc2)c1 (centres undefined)
Inhibition (Cavia porcellus [1]): 32% | Inhibition (Cavia porcellus [2]): 22%

CCc1ccc(OC(C)=O)c(C(=O)c2ccc(Cl)cc2)c1
Inhibition (Cavia porcellus [1]): 28%

CCc1cccc(/C(=N/O)c2ccccc2)c1O
Inhibition (Cavia porcellus [1]): 13%

CCc1ccc([S+](C)[O-])c(C(=O)c2ccc(C)cc2)c1 (centres undefined)
Inhibition (Homo sapiens [6]): 75% | Inhibition (Homo sapiens [7]): 100% | Inhibition (Cavia porcellus [1]): 40% | Inhibition (Cavia porcellus [2]): 3% | Inhibition (Homo sapiens [9]): 0% | Inhibition (Homo sapiens [8]): 0%

CCc1ccc(O)c(/C(=N/O)c2ccc(Cl)cc2Cl)c1
Inhibition (Cavia porcellus [1]): 0%

CCc1ccc(O)c(Cc2ccc(C)cc2)c1
Inhibition (Cavia porcellus [1]): 0%

CCc1ccc(O)c(C(O)c2ccc(Cl)cc2)c1 (centres undefined)
Inhibition (Cavia porcellus [1]): 5%

CCc1ccc(O)c(C(=O)c2ccccc2)c1
Time (Cavia porcellus [3]): 2 h | Activity (Cavia porcellus [4]): 2.5 | Inhibition (Cavia porcellus [1]): 22% | Activity (Cavia porcellus [5]): 1.2

CCc1ccc(OC(=O)c2ccccc2)c(C(=O)c2ccc(Cl)cc2)c1
Inhibition (Cavia porcellus [1]): 71% | Inhibition (Cavia porcellus [2]): 32%

CCc1ccc(OC(C)=O)c(C(=O)c2ccc(C)cc2)c1
Inhibition (Cavia porcellus [1]): 49% | Inhibition (Cavia porcellus [2]): 9%

CCc1ccc(SC)c(C(=O)c2ccc(Cl)cc2)c1
Activity (Cavia porcellus [4]): 0.6 | Inhibition (Cavia porcellus [1]): 29% | Activity (Cavia porcellus [5]): 2.3

CCc1ccc(O)c(C(=O)c2ccccn2)c1
Inhibition (Cavia porcellus [1]): 30% | Inhibition (Cavia porcellus [2]): 5%

CCc1ccc(OC)c(C(=O)c2ccccn2)c1
Inhibition (Cavia porcellus [1]): 0%

CCc1ccc(O)c(C(=O)c2ccncc2)c1
Inhibition (Cavia porcellus [1]): 0%

CCc1cc([S+]([O-])c2ccc(C)cc2)c(O)cc1Cl (centres undefined)
Inhibition (Cavia porcellus [1]): 5%

CCc1ccc(S(C)(=O)=O)c(C(=O)c2ccc(Cl)cc2)c1
Inhibition (Cavia porcellus [1]): 17%

CCc1ccc(OC)c(C(O)c2ccc(C)cc2)c1 (centres undefined)
Inhibition (Cavia porcellus [1]): 28%

CCCc1cccc(C(=O)c2ccc(Cl)cc2)c1O
Inhibition (Cavia porcellus [1]): 0%

CCc1ccc(O)c(C(=O)c2cccc3ccccc23)c1
Inhibition (Cavia porcellus [1]): 0%

CCc1ccc(Cc2ccc(F)cc2)c(O)c1
Inhibition (Cavia porcellus [1]): 34% | Inhibition (Cavia porcellus [2]): 33%

CCc1ccc(SC)c(C(=O)c2ccccc2)c1
Inhibition (Cavia porcellus [1]): 52% | Inhibition (Cavia porcellus [2]): 19%

Cc1cccc(/C(=N/O)c2ccccc2)c1O
Inhibition (Homo sapiens [6]): 39% | Inhibition (Homo sapiens [7]): 62% | Inhibition (Cavia porcellus [1]): 0% | Inhibition (Homo sapiens [9]): 8% | Inhibition (Homo sapiens [8]): 15%

CCc1ccc(S(C)(=O)=O)c(C(=O)c2ccccc2)c1
Inhibition (Cavia porcellus [1]): 35% | Inhibition (Cavia porcellus [2]): 13%

CCc1ccc(SC)c(C(=O)c2ccc(F)cc2)c1
Inhibition (Cavia porcellus [1]): 31% | Inhibition (Cavia porcellus [2]): 14%

CCc1ccc(O)c(C(=O)c2ccc([N+](=O)[O-])cc2)c1
Inhibition (Cavia porcellus [1]): 5%

Cc1ccc(/C(=N/O)c2ccc(Cl)cc2)c(O)c1
Inhibition (Cavia porcellus [1]): 0%

C=C(c1ccccc1)c1cc(CC)ccc1O
Inhibition (Cavia porcellus [1]): 24%

CCc1ccc(O)c(C(=O)c2ccc(C)cc2)c1
Inhibition (Cavia porcellus [1]): 76% | Inhibition (Cavia porcellus [2]): 53%

CCc1ccc(O)c(Cc2ccccc2)c1
Activity (Cavia porcellus [4]): 3 | Inhibition (Cavia porcellus [1]): 36% | Inhibition (Cavia porcellus [2]): 0% | Activity (Cavia porcellus [5]): 1.6

CCCc1ccc(O)c(/C(=N/O)c2ccc(Cl)cc2)c1
Inhibition (Cavia porcellus [1]): 8%

CCc1ccc(O)c(/C(=N/O)c2ccc(Cl)cc2)c1
Inhibition (Homo sapiens [6]): 93% | Inhibition (Homo sapiens [7]): 91% | Inhibition (Cavia porcellus [1]): 51% | Inhibition (Cavia porcellus [2]): 28% | Inhibition (Homo sapiens [9]): 0% | Inhibition (Homo sapiens [8]): 0%

CCc1ccc(O)c(C(=O)c2ccc(Br)cc2)c1
Inhibition (Cavia porcellus [1]): 10%

CCc1cccc(C(=O)c2ccc(Cl)cc2Cl)c1O
Inhibition (Homo sapiens [6]): 85% | Inhibition (Homo sapiens [7]): 100% | Inhibition (Cavia porcellus [1]): 44% | Inhibition (Cavia porcellus [2]): 8% | Inhibition (Homo sapiens [9]): 20% | Inhibition (Homo sapiens [8]): 60%

CCc1ccc(O)c(C(=O)c2ccccc2Cl)c1
Inhibition (Cavia porcellus [1]): 14%

Cc1ccc(O)c(/C(=N\O)c2ccc(Cl)cc2)c1
Inhibition (Cavia porcellus [1]): 32% | Inhibition (Cavia porcellus [2]): 25%

CCc1ccc(O)c(C(=O)c2ccc(Cl)c(Cl)c2)c1
Inhibition (Cavia porcellus [1]): 0%

Cc1cccc(/C(=N/O)c2ccc(Cl)cc2)c1O
Inhibition (Cavia porcellus [1]): 52% | Inhibition (Cavia porcellus [2]): 52%

C=C(c1ccc(Cl)cc1)c1cc(CC)ccc1O
Inhibition (Cavia porcellus [1]): 3%

CCc1ccc(O)c(C(=O)c2ccc(F)cc2)c1
Inhibition (Cavia porcellus [1]): 1%

CCCCc1ccc(O)c(C(=O)c2ccc(Cl)cc2)c1
Inhibition (Cavia porcellus [1]): 0%

CCc1ccc(O)c(C(O)c2ccc([N+](=O)[O-])cc2)c1 (centres undefined)
Inhibition (Cavia porcellus [1]): 33% | Inhibition (Cavia porcellus [2]): 0%

CCc1ccc(SC)c(C(=O)c2ccc(C)cc2)c1
Inhibition (Cavia porcellus [1]): 32% | Inhibition (Cavia porcellus [2]): 0%

CCCc1cccc(C(=O)c2ccccc2)c1O
Inhibition (Cavia porcellus [1]): 0%

CCc1ccc(O)c(C(=O)c2ccco2)c1
Inhibition (Cavia porcellus [1]): 32% | Inhibition (Cavia porcellus [2]): 0%

CCc1ccc(C(=O)O)c(C(=O)c2ccc(Cl)cc2)c1
Inhibition (Cavia porcellus [1]): 20%

CCc1ccc(O)c(C(=O)c2ccc3ccccc3c2)c1
Inhibition (Cavia porcellus [1]): 2%

CCc1ccc(C(=O)c2cccc(F)c2)c(O)c1
Inhibition (Cavia porcellus [1]): 26%

Cc1ccc(O)c(C(=O)c2ccc(Cl)cc2)c1
Inhibition (Cavia porcellus [1]): 46% | Inhibition (Cavia porcellus [2]): 0%

Cc1ccc(C(=O)c2ccc(Cl)cc2)c(O)c1
Inhibition (Cavia porcellus [1]): 0%

CCc1ccc(OC)c(C(=O)c2cc[n+]([O-])cc2)c1
Inhibition (Cavia porcellus [1]): 0%
